In brackets after ≈: the same amount, converted by molar mass.
Key:
[1] = Cytotoxicity against human IMR90 cells after 24 hrs by MTT assay; type: cell-based, IMR-90; conditions: read-out: ID50
Procedure, shortened: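 IMR-90 embryonic fibroblasts (ATCC) were grown in DMEM with 10% FCS and 1% glutamine at 37 °C, 5% CO2. Cells were plated at 4 or 8×10^3/well and attached overnight. They were treated 24 h, in duplicate, with compounds from methanol stocks diluted in medium, with a methanol blank. MTT (5 mg/mL stock) was added for 4 h, formazan dissolved in DMSO, and read at 550 nm.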

[2] = Cytotoxicity against human Hs 578T cells after 24 hrs by MTT assay; type: functional; conditions: read-out: ID50 (the source's name)
Procedure, shortened: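 Hs578T cells (ATCC) were maintained in DMEM with 10% FCS, 1% glutamine and 10 μg/mL insulin. Cells were seeded at 4 or 8×10^3/well and allowed to adhere overnight at 37 °C. They were exposed 24 h, in duplicate, to compounds in methanol diluted with medium, with a methanol blank. MTT (5 mg/mL stock) was added for 4 h, formazan dissolved in DMSO, and A550 measured.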

[3] = Cytotoxicity against human U87MG cells after 24 hrs by MTT assay; type: functional, U-87MG ATCC; conditions: U-87 MG, read-out: ID50 (the source's name)
Procedure, shortened: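 U87-MG glioblastoma cells (ATCC) were grown in MEM with 10% FCS, 1% sodium pyruvate and 1% nonessential amino acids. Cells were seeded at 4 or 8×10^3/well and adhered overnight at 37 °C. They were exposed 24 h, in duplicate, to methanol-dissolved compounds diluted in medium, with a methanol blank. MTT (5 mg/mL stock) was added for 4 h, formazan dissolved in DMSO, and absorbance read at 550 nm.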

[4] = Cytotoxicity against HUVEC after 24 hrs by MTT assay; type: cell-based; conditions: human, read-out: ID50
Procedure, shortened: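 Primary HUVEC from newborns, grown in DMEM/medium 199 with 20% FCS, 10 mM HEPES, heparin and ECGS at 37 °C, 5% CO2. Cells were seeded at 4 or 8×10^3/well and attached overnight. Compounds were added from methanol solutions diluted in medium, with a methanol blank, for 24 h in duplicate. MTT (5 mg/mL stock) was added for 4 h, formazan dissolved in DMSO, and A550 read.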

MDA-MB-231 = assay: Cytotoxicity against human MDA-MB-231 cells after 24 hrs by MTT assay; type: functional; conditions: MDA-MB-231, 24 h, read-out: ID50 (the source's name)
Procedure, shortened: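 MDA-MB-231 cells (ATCC) were cultured in Leibovitz's L-15 with 10% FCS. Cells were seeded at 4 or 8×10^3/well and attached overnight at 37 °C. Compounds dissolved in methanol and diluted in medium were added for 24 h in duplicate, with a methanol blank. MTT (5 mg/mL stock) was added for 4 h, formazan taken up in DMSO, and A550 recorded.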

HT-1080 = assay: Cytotoxicity against human HT1080 cells after 24 hrs by MTT assay; type: functional; conditions: HT-1080, 24 h, read-out: ID50 (the source's name)
Procedure, shortened: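 HT-1080 cells (ATCC) were kept in DMEM with 10% FCS, 1% glutamine and 1% vitamins at 37 °C, 5% CO2. Cells were seeded at 4 or 8×10^3/well and attached overnight, then exposed for 24 h in duplicate to methanol-dissolved compounds diluted in medium, with a methanol blank. MTT (5 mg/mL stock) was given for 4 h, formazan solubilized in DMSO, and absorbance read at 550 nm.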

CC(=O)O[C@H]1C[C@@H](C)[C@H](CO)C2=C1C(C)(C)C[C@]2(C)CO
CC50 at 24 h [1]: > 10 µg/mL
IC50 [2]: > 10 µg/mL
IC50 [3]: > 10 µg/mL
CC50 at 24 h [4]: > 10 µg/mL
IC50 (MDA-MB-231): > 10 µg/mL
IC50 (HT-1080): > 10 µg/mL

CC(=O)O[C@H]1C[C@@H](C)[C@@H]2COC(=O)[C@@]3(C)CC(C)(C)[C@H]1[C@]23O
CC50 at 24 h [1]: > 10 µg/mL
IC50 [2]: > 10 µg/mL
IC50 [3]: > 10 µg/mL
CC50 at 24 h [4]: > 10 µg/mL
IC50 (MDA-MB-231): > 10 µg/mL
IC50 (HT-1080): > 10 µg/mL

CC(=O)O[C@H]1C[C@@H](C)[C@H](C=O)[C@@]2(O)[C@@H]1C(C)(C)C[C@]2(C)C=O [BOTRYDIAL]
CC50 at 24 h [1]: 10 µg/mL (≈ 32.2 µM)
IC50 [2]: 1 µg/mL (≈ 3.22 µM)
IC50 [3]: 1 µg/mL (≈ 3.22 µM)
CC50 at 24 h [4]: 1 µg/mL (≈ 3.22 µM)
IC50 (MDA-MB-231): 1 µg/mL (≈ 3.22 µM)
IC50 (HT-1080): 1 µg/mL (≈ 3.22 µM)

CC(=O)O[C@H]1C[C@@H](C)[C@H](C(=O)O)[C@@]2(O)[C@@H]1C(C)(C)C[C@]2(C)C(=O)O [BOTRYDIOIC ACID]
CC50 at 24 h [1]: > 10 µg/mL
IC50 [2]: > 10 µg/mL
IC50 [3]: > 10 µg/mL
CC50 at 24 h [4]: > 10 µg/mL
IC50 (MDA-MB-231): > 10 µg/mL
IC50 (HT-1080): > 10 µg/mL

CC(=O)O[C@H]1C[C@@H](C)[C@H](CO)[C@@]2(O)[C@@H]1C(C)(C)C[C@]2(C)CO [BOTRYDIOL]
CC50 at 24 h [1]: > 10 µg/mL
IC50 [2]: > 10 µg/mL
IC50 [3]: > 10 µg/mL
CC50 at 24 h [4]: > 10 µg/mL
IC50 (MDA-MB-231): > 10 µg/mL
IC50 (HT-1080): > 10 µg/mL

CC(=O)O[C@H]1C[C@@H](C)C(C=O)=C2[C@@H]1C(C)(C)C[C@]2(C)CO [BOTRYENALOL]
CC50 at 24 h [1]: > 10 µg/mL
IC50 [2]: > 10 µg/mL
IC50 [3]: > 10 µg/mL
CC50 at 24 h [4]: > 10 µg/mL
IC50 (MDA-MB-231): > 10 µg/mL
IC50 (HT-1080): > 10 µg/mL

CC(=O)O[C@H]1C[C@@H](C)C(C=O)=C2[C@@H]1C(C)(C)C[C@]2(C)C=O [BOTRYENEDIAL]
CC50 at 24 h [1]: > 10 µg/mL
IC50 [2]: 10 µg/mL (≈ 34.2 µM)
IC50 [3]: 10 µg/mL (≈ 34.2 µM)
CC50 at 24 h [4]: 10 µg/mL (≈ 34.2 µM)
IC50 (MDA-MB-231): 10 µg/mL (≈ 34.2 µM)
IC50 (HT-1080): 10 µg/mL (≈ 34.2 µM)

CC(=O)O[C@H]1C[C@@H](C)[C@H](C(=O)O)[C@@]2(O)[C@@H]1C(C)(C)C[C@]2(C)CO [BOTRYOLOIC ACID]
CC50 at 24 h [1]: > 10 µg/mL
IC50 [2]: > 10 µg/mL
IC50 [3]: > 10 µg/mL
CC50 at 24 h [4]: > 10 µg/mL
IC50 (MDA-MB-231): > 10 µg/mL
IC50 (HT-1080): > 10 µg/mL

CC(=O)O[C@H]1C[C@@H](C)[C@@H]2[C@@H](O)OC[C@@]3(C)CC(C)(C)[C@H]1[C@]23O [DIHYDROBOTRYDIAL]
CC50 at 24 h [1]: > 10 µg/mL
IC50 [2]: > 10 µg/mL
IC50 [3]: > 10 µg/mL
CC50 at 24 h [4]: > 10 µg/mL
IC50 (MDA-MB-231): > 10 µg/mL
IC50 (HT-1080): > 10 µg/mL

COC(=O)[C@H]1[C@H](C)C[C@H](OC(C)=O)[C@H]2C(C)(C)C[C@](C)(C(=O)OC)[C@@]12O [DIMETHYL BOTRYDIOATE]
CC50 at 24 h [1]: > 10 µg/mL
IC50 [2]: > 10 µg/mL
IC50 [3]: > 10 µg/mL
CC50 at 24 h [4]: > 10 µg/mL
IC50 (MDA-MB-231): > 10 µg/mL
IC50 (HT-1080): > 10 µg/mL

COC(=O)[C@@]1(C)CC(C)(C)[C@@H]2[C@@H](OC(C)=O)C[C@@H](C)[C@H](C=O)[C@@]21O [METHYL ACETYLBOTRYALOATE]
CC50 at 24 h [1]: > 10 µg/mL
IC50 [2]: > 10 µg/mL
IC50 [3]: > 10 µg/mL
CC50 at 24 h [4]: > 10 µg/mL
IC50 (MDA-MB-231): > 10 µg/mL
IC50 (HT-1080): > 10 µg/mL

COC(=O)[C@@]1(C)CC(C)(C)[C@@H]2[C@@H](O)C[C@@H](C)[C@H](C=O)[C@@]21O [METHYL BOTRYALOATE]
CC50 at 24 h [1]: > 10 µg/mL
IC50 [2]: > 10 µg/mL
IC50 [3]: > 10 µg/mL
CC50 at 24 h [4]: > 10 µg/mL
IC50 (MDA-MB-231): > 10 µg/mL
IC50 (HT-1080): > 10 µg/mL

COC(=O)[C@@]1(C)CC(C)(C)[C@H]2C1=C(C=O)[C@H](C)C[C@@H]2O [METHYL BOTRYENALOATE]
CC50 at 24 h [1]: > 10 µg/mL
IC50 [2]: > 10 µg/mL
IC50 [3]: > 10 µg/mL
CC50 at 24 h [4]: > 10 µg/mL
IC50 (MDA-MB-231): > 10 µg/mL
IC50 (HT-1080): > 10 µg/mL

C=CC1=C(/C(=C\C)CO)[C@@](C)(CO)CC1(C)C [SECOBOTRYTRIENDIOL]
CC50 at 24 h [1]: > 10 µg/mL
IC50 [2]: > 10 µg/mL
IC50 [3]: > 10 µg/mL
CC50 at 24 h [4]: > 10 µg/mL
IC50 (MDA-MB-231): > 10 µg/mL
IC50 (HT-1080): > 10 µg/mL

From ChEMBL document CHEMBL1150672, “Chemical transformations on botryane skeleton. Effect on the cytotoxic activity” (J Nat Prod, 2003)
